Compound activity from PubChem BioAssay.
Hits are enriched below; roughly 0.55% of the tested compounds scored in any of these assays.
OXTR potentiator = human OXTR potentiators, primary screen, fluorescence, CHO-OTR cells, Fluo-8 calcium; Fluo-8 calcium fluorescence, potentiator mode; 0% = oxytocin EC15, 100% = EC100; Oxytocin receptor (Homo sapiens), P30559; actives 0.061% (n = 320,000); activation, % at 3 µM;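 active = activation above that plate's cutoff, the mean activation of tested compounds plus 3 SD, cut at about 6.6% in these data, passing the limit was not always enough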;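 note: 100% uses oxytocin at 75 nM as the full agonist control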
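Replication – single well per compound, singlicate · Assay system – CHO cell line stably expressing human OTR · Timing – 6 min pre-incubation, 100 s read · Measure – normalized max/min fluorescence ratio, % activation · Doses – 3.0 µM, one dose · Detection – Fluo-8 calcium dye fluorescence · Probe or stimulus – oxytocin near EC15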
OXTR agonist = human OXTR agonists, primary screen, fluorescence, CHO-OTR cells, Fluo-8 calcium; Oxytocin receptor (Homo sapiens), P30559; Fluo-8 calcium fluorescence; normalized: DMSO 0%, oxytocin 100%; activation, % at 3 µM; actives 0.32% (n = 320,000); AID 2435, 2010;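 active = activation above the mean of all tested compounds plus 3 SD, cutoff set per screening run, cut at about 20% in these data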;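 note: peak over basal fluorescence ratio from a 100 s FLIPR kinetic read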
TRPML3 ag = human TRPML3 channel agonists, primary screen, cell-based, HEK293 TRPML3-YFP, Fluo-8 calcium fluorescence, 3 µM; activation, % at 3 µM; Mucolipin-3 (Homo sapiens), Q8TDD5; AID 1448, 2008; actives 0.29% (n = 220,000); 100% = the carbachol control signal;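 active = activation above its plate's cutoff, the mean activation of the plate's test wells plus 3 SD, cut at about 12% in these data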;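 note: 0% = DMSO only wells and 100% = carbachol wells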
Target sequence (Q8TDD5 whole entry, looked up): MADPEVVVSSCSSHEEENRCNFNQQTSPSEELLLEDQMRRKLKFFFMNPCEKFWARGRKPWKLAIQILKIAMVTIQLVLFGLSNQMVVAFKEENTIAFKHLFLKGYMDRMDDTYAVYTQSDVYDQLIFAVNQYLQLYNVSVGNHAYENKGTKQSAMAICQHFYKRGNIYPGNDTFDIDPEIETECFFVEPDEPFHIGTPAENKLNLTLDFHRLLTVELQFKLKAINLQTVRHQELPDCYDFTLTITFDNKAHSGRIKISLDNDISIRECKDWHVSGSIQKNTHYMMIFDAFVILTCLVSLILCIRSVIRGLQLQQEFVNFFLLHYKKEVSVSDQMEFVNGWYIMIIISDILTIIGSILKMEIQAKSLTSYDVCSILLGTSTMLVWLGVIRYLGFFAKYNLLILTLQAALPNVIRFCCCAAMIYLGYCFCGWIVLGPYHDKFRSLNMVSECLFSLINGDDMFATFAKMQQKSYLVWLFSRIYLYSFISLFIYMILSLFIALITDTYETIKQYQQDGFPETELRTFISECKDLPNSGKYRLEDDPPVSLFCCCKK
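Test system: TRPML3-YFP stable HEK293 cells. Doses: single point at 3 µM. Incubation: dye loading 1 h 37 °C then 30 min ambient, 125 s read. Signal: Fluo-8 calcium dye fluorescence, ex 470-495, em 515-575 nm. Measure: percent activation from peak-to-basal fluorescence ratio, scaled between DMSO and carbachol.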
V1R ag counter = agonists of human V1a receptor, primary screen, counter-screen for OXTR agonist project, fluorescence, CHO-V1R cells; Vasopressin V1a receptor (Homo sapiens), P37288; Fluo-8 calcium fluorescence, agonist mode; 0% DMSO, 100% 3 nM vasopressin; activation, % at 3 µM; actives 0.25% (n = 320,000);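 active = activation above the mean activation of all tested compounds plus 3 SD, per screening run, cut at about 20% in these data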;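 note: signal is peak over basal fluorescence ratio across a 100 second FLIPR read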
zfTRPN1 agonist = zebrafish TRPN1 channel agonists, primary screen, cell-based, HEK293, calcium fluorescence. HEK293 zebrafish TRPN1-YFP, Fluo-8 calcium fluorescence; 100% = response to 87 µM carbachol. actives 0.18% (n = 220,000). AID 1424, 2008. activation, % at 3 µM. transient receptor potential cation channel N1 (TRPN1/NompC), Danio rerio;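 active = activation above its plate's cutoff, the mean activation of test wells on that plate plus 3 SD, cut at about 19% in these data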;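 note: 0% = DMSO alone and 100% = 87 µM carbachol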
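Material: zebrafish TRPN1-YFP in HEK293 cells. Doses: one dose of 3 µM, 0.3% DMSO. Incubation: dye 1 h 37 °C plus 30 min RT. Measured by: intracellular calcium fluorescence with Fluo-8.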
OXTR pot cf = human OXTR potentiators, confirmation, fluorescence, CHO-OTR cells, triplicate; activation, % at 3 µM; shares compounds with OXTR potentiator; Fluo-8 calcium fluorescence, potentiation; scaled from low-dose to maximal oxytocin; 180 tested, under 10 active; AID 434985, 2010;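 active = mean percent activation over triplicates above a cutoff set from solvent-only control plates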;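 note: compounds tested in the presence of an EC15 dose of oxytocin; 0% = EC15 oxytocin with DMSO and 100% = EC100 oxytocin with DMSO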
Numbers without * were called inactive.

COc1ccc(-c2ccc3c(c2)c(-c2cccs2)c(-c2cc(OC)cc(OC)c2)n3C)cc1 was read as OXTR potentiator -2.3, OXTR agonist 1.7 and V1R ag counter -0.8.
`C/C(=N\NC(=O)c1ccc(Cl)cc1)c1ccc2[nH]ccc2c1` gave OXTR potentiator -9.1, OXTR agonist -1.9 and V1R ag counter 0.5.
For Cc1cc(Cl)ccc1OCC(=O)OCC(=O)c1c(N)n(C)c(=O)n(C)c1=O the results were OXTR potentiator -9.0, OXTR agonist 6.4 and V1R ag counter 3.7.
`O=c1cnnc(N/N=C/c2ccc3c(c2)OCO3)[nH]1` gave OXTR potentiator 10.0*, OXTR agonist -0.4, TRPML3 ag 0.8, V1R ag counter -0.8, zfTRPN1 agonist 0.5 and OXTR pot cf -4.2.
Screening CC(Sc1nc(N)cc(N)n1)C(=O)NCCC1=CCCCC1 (configuration not stated) returned OXTR potentiator 5.7, OXTR agonist 0.5 and V1R ag counter 0.2.
CC1CCc2nn(CC(=O)NCc3ccco3)cc2C1 (configuration not stated) was read as OXTR potentiator 12.6*, OXTR agonist -1.1, TRPML3 ag -0.2, V1R ag counter 1.2, zfTRPN1 agonist -0.4 and OXTR pot cf -2.9.
`COc1cc(OC)c(NC(=O)Cn2cnc3sc(C)c(S(=O)(=O)N4CCOCC4)c3c2=O)cc1Cl` gave OXTR potentiator -15.8, OXTR agonist -1.6 and V1R ag counter -0.5.
For NC(=O)C1CCN(C(=O)c2cc(Cl)c3c(c2)OCCO3)CC1 the results were OXTR potentiator 0.7, OXTR agonist 1.0 and V1R ag counter 1.2.
Screening Cc1ccc(NC(=O)CSC2=C(C#N)C(c3ccco3)CC(=O)N2)cc1 (configuration not stated) returned OXTR potentiator -13.7, OXTR agonist 0.9, TRPML3 ag 0.6, V1R ag counter 1.9 and zfTRPN1 agonist 1.9.
`CC(=O)N1CCN(S(=O)(=O)c2cccc(C(=O)OCN3C(=O)c4ccccc4C3=O)c2)CC1` gave OXTR potentiator 11.1*, OXTR agonist 1.6, V1R ag counter 1.0 and OXTR pot cf -5.5.
COCc1cc(=O)[nH]c(N2CCN(Cc3ccc4c(c3)OCO4)CC2)n1 was read as OXTR potentiator -12.3, OXTR agonist 0.3 and V1R ag counter 1.6.
NC(=O)c1nsc(C(=O)N(c2ccc3c(c2)OCCO3)C(C(=O)NCC2CCCO2)c2ccc(F)cc2)c1N (configuration not stated) was read as OXTR potentiator -8.6, OXTR agonist 0.4 and V1R ag counter 1.1.
Screening COc1ccc(/C=N/NC(=O)c2nnn(-c3nonc3N)c2-c2cccs2)cc1OC returned OXTR potentiator -8.9, OXTR agonist 5.8 and V1R ag counter 11.3.
`COc1cc(Nc2cc(C)nc3ncnn23)cc(OC)c1` gave OXTR potentiator 6.4*, OXTR agonist -2.3, TRPML3 ag -0.1, V1R ag counter -0.8, zfTRPN1 agonist 0.6 and OXTR pot cf -3.3.
CC(=O)N1CCN(C(=O)C(Cc2c[nH]c3ccccc23)NC(=O)c2ccccc2Cl)CC1 (configuration not stated) was read as OXTR potentiator 15.2*, OXTR agonist 1.5, V1R ag counter 0.5 and OXTR pot cf -5.7.
`COc1ccc(-c2noc(CCC(=O)NC3CCCCC3)n2)cc1` gave OXTR potentiator -4.8, OXTR agonist 2.9 and V1R ag counter 4.4.
For CC1CC(C)CN(S(=O)(=O)c2ccc(C(=O)N3CCOCC3)cc2)C1 (configuration not stated) the results were OXTR potentiator -5.3, OXTR agonist 0.1 and V1R ag counter 0.7.
Screening O=S(=O)(c1ccc(S(=O)(=O)N2CCCC2)cc1)N1CCCCC1 returned OXTR potentiator -4.3, OXTR agonist 0.6 and V1R ag counter 0.5.
Screening CCN1CCCC1CNC(=O)C(=O)Nc1ccccc1 (configuration not stated) returned OXTR potentiator -2.8, OXTR agonist 1.7, TRPML3 ag 0.0, V1R ag counter 0.7 and zfTRPN1 agonist -0.1.
For CN1COc2ccc3ccccc3c2C1 the results were OXTR potentiator -2.0, OXTR agonist 0.5, TRPML3 ag 0.0, V1R ag counter -0.1 and zfTRPN1 agonist -0.9.
Screening CCCCn1c(N)c(N(CC)C(=O)c2ccc(-c3ccc(Cl)cc3)o2)c(=O)[nH]c1=O returned OXTR potentiator 11.5*, OXTR agonist -0.1, V1R ag counter 0.0 and OXTR pot cf -10.7.
Screening CCOC(=O)N1CCN(C(=O)COc2ccc(Cl)cc2)CC1 returned OXTR potentiator 12.2*, OXTR agonist 1.8, TRPML3 ag 0.4, V1R ag counter 1.3, zfTRPN1 agonist 0.1 and OXTR pot cf -5.7.
For COc1cc(/C=C2/S/C(=N/S(=O)(=O)Cc3ccccc3)NC2=O)c([N+](=O)[O-])cc1OC the results were OXTR potentiator 13.1*, OXTR agonist 2.2, TRPML3 ag 1.8, V1R ag counter 1.2, zfTRPN1 agonist 5.4 and OXTR pot cf -4.5.
For CC(=O)c1cc(CN2CCN(C(C)C)C(CCO)C2)cs1 (configuration not stated) the results were OXTR potentiator 12.2*, OXTR agonist 1.5, TRPML3 ag 0.4, V1R ag counter -0.3, zfTRPN1 agonist 1.7 and OXTR pot cf -3.5.
For O=C(NC(c1ccccc1)c1ccccc1)C1CCCC1 the results were OXTR potentiator 11.7*, OXTR agonist -1.5, TRPML3 ag -0.1, V1R ag counter -1.1, zfTRPN1 agonist -0.3 and OXTR pot cf 0.3.
Screening CC(=O)c1sc(NC(=O)C=C(C)C)nc1C returned OXTR potentiator 9.1*, OXTR agonist -0.4, TRPML3 ag 0.1, V1R ag counter 0.1, zfTRPN1 agonist 0.6 and OXTR pot cf -8.8.
For COc1ccc2cc(S(=O)(=O)N3CCOCC3)ccc2c1 the results were OXTR potentiator 11.2*, OXTR agonist 0.2, TRPML3 ag 0.3, V1R ag counter 0.5, zfTRPN1 agonist 0.5 and OXTR pot cf -4.0.
Screening O=c1c(O)c(-c2ccc(O)c(O)c2)oc2cc(O)cc(O)c12 returned OXTR potentiator 20.6*, OXTR agonist 0.8, V1R ag counter 1.2 and OXTR pot cf 7.2*.
`COCCCNc1c2c(nc3nnnn13)CCCC2` gave OXTR potentiator 13.5*, OXTR agonist 2.2, TRPML3 ag 0.8, V1R ag counter 0.5, zfTRPN1 agonist 2.1 and OXTR pot cf -1.8.
